31 compounds from ChEMBL document CHEMBL2040739, “Effect of phosphodiesterase 7 (PDE7) inhibitors in experimental autoimmune encephalomyelitis mice. Discovery of a new chemically diverse family of compounds” (J Med Chem, 2012) can be followed below.

SMILES strings stand for the structures. Calls of active or inactive are those of the source. The calls are words filed in the database; no cut-off is given here.

Data set [1] concerns the target T1, High affinity 3',5'-cyclic-AMP phosphodiesterase 7A (Homo sapiens, UniProt Q13946). Nature of the data set: Inhibition of human recombinant PDE7A1-mediated [3H]cAMP hydrolysis after 20 mins by scintillation proximity assay. Put shortly:
(§1)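 Scintillation proximity assay with human recombinant full-length enzyme: PDE7A1 or PDE3A at 0.02 unit, or PDE7B at 0.5 unit. Enzyme incubated with 5 nCi [3H]cAMP for 20 min at 30 °C. SPA beads added, shaken 1 h at room temperature, then settled 30 min before counting. Single-point screens at 10 μM run in duplicate. IC50 from a sigmoidal dose−response fit.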
For orientation: In a scintillation proximity assay essentially only radioactivity close to the scintillant gives light.

For data set [2], the target named is T2, cGMP-inhibited 3',5'-cyclic phosphodiesterase 3A (Homo sapiens, UniProt Q14432). Put plainly: Inhibition of human recombinant PDE3A-mediated [3H]cAMP hydrolysis after 20 mins by scintillation proximity assay. Put shortly: as §1
Data set [3] relates to Microglia. Nature of the data set: Antiinflammatory activity in rat microglia cells assessed as inhibition of LPS-induced nitrite production at 5 to 10 uM incubated for 1 hr prior to LPS-challenge measured after 24 hrs by Griess method. Type of data set: functional, cell-based. Put shortly: (§2)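 Glial cells from neonatal rat cerebral cortex; microglia and astrocytes separated by shaking and cultured 1 week. Purity >98% by OX42 and GFAP staining. Microglia kept with 10 ng/mL GM-CSF. Cells given compound for 1 h, then LPS (10 μg/mL) for 24 h. Nitrite in the supernatant measured by Griess reaction at 492/540 nm. Mean ± SD of six replications in three experiments.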
For orientation: The Griess reaction detects nitrite, a stable product of nitric oxide.

A short description of data set [4]: Cytotoxicity against rat astrocytes at 5 to 10 uM after 16 hrs by MTT assay. As to conditions: astrocyte. Format: cell-based. Put shortly: (§3)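 Primary neonatal rat cortical astrocytes or microglia, after 1 week in culture, exposed to compound for 16 h. MTT at 0.5 mg/mL for 4 h, then solubilized in 10% SDS/0.01 M HCl for 12 h in the dark. Absorbance read at 595 nm. Six replications in three experiments.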
A general note: Formazan colour is commonly taken as a measure of viable cells.

For data set [5], the system named is Astrocyte. Put plainly: Antiinflammatory activity in rat astrocytes assessed as inhibition of LPS-induced nitrite production at 5 to 10 uM incubated for 1 hr prior to LPS-challenge measured after 24 hrs by Griess method. Format: functional, cell-based. A digest of the protocol:
as §2

Data set [6] deals with T2, cGMP-inhibited 3',5'-cyclic phosphodiesterase 3A. Nature of the data set: Inhibition of human recombinant PDE3A-mediated [3H]cAMP hydrolysis at 10 uM after 20 mins by scintillation proximity assay. A digest of the protocol:
as §1

Another data set is filed under the species Homo sapiens. Put plainly: Selectivity index, ratio of IC50 for human recombinant PDE7A1 to IC50 for human recombinant PDE3A. A digest of the protocol:
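Ratio of IC50 values for PDE7A1 and PDE3A, each obtained by scintillation proximity assay with [3H]cAMP for 20 min at 30 °C.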

The nature of data set [7]: Cytotoxicity against rat microglia cells at 5 to 10 uM after 16 hrs by MTT assay. Format: cell-based. Put shortly: as §3
For data set [8], the target named is T1, High affinity 3',5'-cyclic-AMP phosphodiesterase 7A. Put plainly: Inhibition of human recombinant PDE7A1-mediated [3H]cAMP hydrolysis at 10 uM after 20 mins by scintillation proximity assay. Put shortly:
as §1

Data set [9] has the same target. Nature of the data set: Inhibition of PDE7A1.
Data set [10] has the same target. Put plainly: Competitive inhibition of human recombinant PDE7A1 using 5 nM to 2 uM cAMP as substrate by Lineweaver-Burk plot analysis. A digest of the protocol: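 PDE7A1 scintillation proximity assay with unlabeled cAMP varied from 5 nM to 2 μM, against fixed [3H]cAMP tracer. Two inhibitor concentrations tested, with AMP formation measured. Data analysed by Lineweaver−Burk plots. Triplicate measurements, mean ± SEM.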

Data set [11] relates to Microglia. Put plainly: Antiinflammatory activity in rat microglia cells assessed as inhibition of LPS-induced nitrite production at 30 uM incubated for 1 hr prior to LPS-challenge measured after 24 hrs by Griess method. Format: functional, cell-based. A digest of the protocol:
as §2

For data set [12], the system named is Astrocyte. Nature of the data set: Antiinflammatory activity in rat astrocytes assessed as inhibition of LPS-induced nitrite production at 30 uM incubated for 1 hr prior to LPS-challenge measured after 24 hrs by Griess method. Format: functional, cell-based. A digest of the protocol: as §2
The target of data set [13] is T3, High affinity 3',5'-cyclic-AMP phosphodiesterase 7A (Mus musculus) (UniProt P70453).
T3 sequence (whole entry): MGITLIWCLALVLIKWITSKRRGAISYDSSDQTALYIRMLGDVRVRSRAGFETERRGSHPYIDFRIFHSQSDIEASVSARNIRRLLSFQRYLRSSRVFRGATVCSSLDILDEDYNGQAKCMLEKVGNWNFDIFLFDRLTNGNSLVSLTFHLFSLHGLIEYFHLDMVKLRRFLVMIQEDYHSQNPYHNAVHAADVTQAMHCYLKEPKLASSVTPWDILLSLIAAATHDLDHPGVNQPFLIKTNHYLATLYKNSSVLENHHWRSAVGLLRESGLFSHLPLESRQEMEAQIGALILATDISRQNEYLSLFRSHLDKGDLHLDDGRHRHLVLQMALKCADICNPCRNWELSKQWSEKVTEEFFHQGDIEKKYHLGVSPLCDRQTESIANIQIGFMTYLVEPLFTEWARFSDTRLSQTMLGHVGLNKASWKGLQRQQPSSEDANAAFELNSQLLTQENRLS
Put plainly: Inhibition of PDE7A1 in mouse RAW cells assessed as increase in cAMP level at 10 to 30 uM after 60 mins by enzyme immunoassay. Type of data set: cell-based. Put shortly: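 RAW cells seeded at 3 × 10^4 per well and incubated overnight. Compound added for 60 min at 10 or 30 μM. Intracellular cAMP quantified by enzyme immunoassay kit.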

T2 sequence (Q14432 whole entry): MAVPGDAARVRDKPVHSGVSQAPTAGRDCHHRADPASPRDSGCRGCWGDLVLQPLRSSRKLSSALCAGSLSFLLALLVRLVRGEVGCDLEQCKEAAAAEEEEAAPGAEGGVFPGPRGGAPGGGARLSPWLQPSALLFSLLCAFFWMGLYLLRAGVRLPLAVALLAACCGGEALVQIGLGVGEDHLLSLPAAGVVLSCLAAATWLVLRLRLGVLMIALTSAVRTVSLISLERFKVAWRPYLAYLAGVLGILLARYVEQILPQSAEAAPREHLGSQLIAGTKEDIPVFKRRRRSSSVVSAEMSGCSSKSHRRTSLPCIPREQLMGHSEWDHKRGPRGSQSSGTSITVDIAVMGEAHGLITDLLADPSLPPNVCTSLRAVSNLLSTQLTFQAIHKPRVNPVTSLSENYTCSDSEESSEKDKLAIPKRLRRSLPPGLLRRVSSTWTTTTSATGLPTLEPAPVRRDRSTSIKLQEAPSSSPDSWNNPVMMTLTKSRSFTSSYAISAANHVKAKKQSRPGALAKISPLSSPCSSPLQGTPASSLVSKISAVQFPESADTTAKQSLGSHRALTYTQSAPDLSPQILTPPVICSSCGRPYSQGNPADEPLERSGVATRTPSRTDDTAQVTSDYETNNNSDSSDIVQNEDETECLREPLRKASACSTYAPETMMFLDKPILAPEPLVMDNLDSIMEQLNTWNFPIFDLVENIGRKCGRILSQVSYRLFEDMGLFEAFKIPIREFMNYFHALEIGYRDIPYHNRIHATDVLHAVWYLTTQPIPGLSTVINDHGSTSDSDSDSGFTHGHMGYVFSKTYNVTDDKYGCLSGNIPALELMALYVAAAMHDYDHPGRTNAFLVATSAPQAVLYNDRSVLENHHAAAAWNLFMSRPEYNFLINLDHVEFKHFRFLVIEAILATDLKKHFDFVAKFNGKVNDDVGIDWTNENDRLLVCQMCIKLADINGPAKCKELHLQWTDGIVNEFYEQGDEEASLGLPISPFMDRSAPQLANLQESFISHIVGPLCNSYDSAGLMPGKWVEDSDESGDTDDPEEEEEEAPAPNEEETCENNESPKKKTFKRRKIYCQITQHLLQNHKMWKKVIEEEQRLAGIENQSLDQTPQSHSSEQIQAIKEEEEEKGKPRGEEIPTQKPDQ
T1 sequence (Q13946 whole entry): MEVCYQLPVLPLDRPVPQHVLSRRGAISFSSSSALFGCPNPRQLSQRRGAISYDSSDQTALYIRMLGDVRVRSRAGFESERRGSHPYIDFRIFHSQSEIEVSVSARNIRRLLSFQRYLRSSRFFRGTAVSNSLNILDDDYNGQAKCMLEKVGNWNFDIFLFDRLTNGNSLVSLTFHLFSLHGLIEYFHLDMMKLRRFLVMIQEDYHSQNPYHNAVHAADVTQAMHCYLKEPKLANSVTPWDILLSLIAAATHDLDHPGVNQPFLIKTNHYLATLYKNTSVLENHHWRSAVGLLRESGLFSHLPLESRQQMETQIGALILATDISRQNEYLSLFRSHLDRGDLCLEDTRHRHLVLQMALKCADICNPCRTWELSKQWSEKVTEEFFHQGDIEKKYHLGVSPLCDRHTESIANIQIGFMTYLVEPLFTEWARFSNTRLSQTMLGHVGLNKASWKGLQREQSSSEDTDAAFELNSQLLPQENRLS

With `COc1cc(COC(=O)c2ccc(-c3ccc([N+](=O)[O-])cc3)o2)cc(OC)c1OC`, the IC50 in [1] worked out at 14.1 µM; in [2], 3.4 µM. The outcome in the data set with Microglia [3] and in the data set on Astrocyte [5] was Active. Further, the Activity result in data set [4] and in data set [7] was “Non-toxic” throughout. The inhibition in data set [6] turned out to be 57.1%; in data set [8] it was 48%. For the same compound, in the data set filed under Homo sapiens, the Ratio IC50 was found to be 4.15.
Take `CCOc1cc(C(=O)OCc2ccc(-c3ccc(C)cc3)o2)cc(OCC)c1OCC`: the inhibition in data set [8] was 16.4%.
Still for that read-out and setting: under `COc1ccc(COC(=O)c2ccc(-c3ccc(Cl)cc3[N+](=O)[O-])o2)cc1` stands 41.6%; under `COc1cc(COC(=O)c2ccc(-c3ccc(C)cc3[N+](=O)[O-])o2)cc(OC)c1OC`, 28.8%.
Consider `CCOC(=O)c1sc(NC(=O)C(CC)OC(=O)C(CC(C)C)NC(=O)c2ccccc2)nc1C` (stereo unspecified), for which half-maximal inhibition in data set [9] (IC50) required 0.86 µM.
`COc1cc(C(=O)OCc2ccc(-c3ccc([N+](=O)[O-])cc3)o2)cc(OC)c1OC`: the IC50 in [1] amounted to 33.4 µM. The inhibition in data set [8] came to 49.5%.
With `COc1cc(C(=O)OCc2ccc(-c3ccc(Cl)cc3Cl)o2)cc(OC)c1OC`, in [8], the inhibition amounted to 24.4%.
The same measure, in the same setting: under `COc1cc(COC(=O)c2ccc(-c3ccccc3Cl)o2)cc(OC)c1OC` stands 34.6%; under `COc1cc(COC(=O)c2ccco2)cc(OC)c1OC`, 10%.
`CCOc1cc(C(=O)OCc2ccc(-c3ccc([N+](=O)[O-])cc3C)o2)cc(OCC)c1OCC`: in data set [8], the inhibition was 29%. The same compound gave a 50% inhibitory concentration (IC50) in data set [9] of 0.58 µM.
`CCOc1cc(COC(=O)c2ccc(-c3ccc(Cl)cc3Cl)o2)cc(OCC)c1OCC`: the inhibition in [8] came to 31.1%.
The same measure, in the same setting: under `COc1cc(COC(=O)c2ccc(-c3cc(C(F)(F)F)ccc3Cl)o2)cc(OC)c1OC` stands 8%; under `COc1ccc(COC(=O)c2ccc(-c3ccccc3)o2)cc1`, 44.8%.
As for `COc1cc(CNC(=O)c2ccc(-c3ccc(C)cc3[N+](=O)[O-])o2)cc(OC)c1OC`, the half-maximal inhibitory concentration (IC50) in data set [1] stood at 3.2 µM; in [2], 3.9 µM. In addition, the outcome in the data set on Microglia [3] and in the data set with Astrocyte [5] was Active. In addition, the Activity entry in data set [4] and in [7] was “Non-toxic” throughout. The inhibition constant Ki in [10] worked out at 7.22 µM. Also, the inhibition in data set [6] was found to be 49.6%; in data set [8], 70.5%. Moreover, the Ratio IC50 in the data set filed under Homo sapiens stood at 0.82.
As for `COc1ccc(C2CNC(=O)C2)cc1OC1CCCC1` (stereo unspecified), the result in the data set with Microglia [11] and in the data set with Astrocyte [12] was Active.
For the compound `CCOc1cc(COC(=O)c2ccc(-c3ccc([N+](=O)[O-])cc3)o2)cc(OCC)c1OCC`, the inhibition in [8] turned out to be 29.2%.
As for `COc1cc(COC(=O)c2ccc(-c3ccccc3C(F)(F)F)o2)cc(OC)c1OC`, the values for the IC50 in [1] and in [2] were 2.63 µM and 1.8 µM, respectively. Also, the outcome with Microglia [3] and with Astrocyte [5] was Active. In addition, the Activity entry in [4] and in data set [7] was “Non-toxic” in each case. For the same compound, the inhibition was determined as 74.9% in [6] and 54.9% in [8]. Besides, in the data set listed under Homo sapiens, the Ratio IC50 worked out at 1.44.
For the compound `COc1ccc(-c2ccc(C(=O)OCc3cc(OC)c(OC)c(OC)c3)o2)cc1`, the inhibition in data set [8] was found to be 14%.
In the case of `COc1cc(COC(=O)c2ccc(-c3ccc(Cl)cc3[N+](=O)[O-])o2)cc(OC)c1OC`, in data set [1], the half-maximal inhibitory concentration (IC50) turned out to be 7.31 µM. Further, the result in the data set on Microglia [3] and in the data set on Astrocyte [5] was Active. Besides, the Activity result in data set [4] and in data set [7] was “Non-toxic” throughout. Further, the inhibition came out at 11% in data set [6] and 49.1% in [8].
In the case of `CCOc1cc(COC(=O)c2ccc(-c3ccc(C)cc3)o2)cc(OCC)c1OCC`, the inhibition in data set [8] was 28%.
Same read-out and setting: for `COc1cc(COC(=O)c2ccc(-c3ccc(C)cc3)o2)cc(OC)c1OC` the value was 30.7%.
Consider `CC1CCCCC1NC(=O)C(c1ccccc1Cl)N(CCc1ccccc1Cl)C(=O)CCl` (stereo unspecified), for which the IC50 in data set [9] came out at 0.88 µM.
For the compound `COc1cc(COC(=O)c2ccc(-c3cccc(C(F)(F)F)c3)o2)cc(OC)c1OC`, the inhibition in data set [8] came out at 14%.
Take `CCOc1cc(COC(=O)c2ccc(-c3ccccc3)o2)cc(OCC)c1OCC`: the inhibition in [8] turned out to be 30.8%.
Regarding `COc1cc(COC(=O)c2ccc(-c3ccc(Cl)cc3Cl)o2)cc(OC)c1OC`, the inhibition in data set [8] is 38.3%.
Still for that read-out and setting: for `CCOc1cc(C(=O)OCc2ccc(-c3ccc(Cl)cc3Cl)o2)cc(OCC)c1OCC` the value was 3.7%; for `COc1cc(COC(=O)c2ccc(C)o2)cc(OC)c1OC`, -9.9%.
Same read-out and setting: for `CCOc1cc(C(=O)OCc2ccc(-c3ccc([N+](=O)[O-])cc3)o2)cc(OCC)c1OCC` the value was 39.9%.
For `CCOc1cc(C(=O)OCc2ccc(-c3ccccc3)o2)cc(OCC)c1OCC`, the values for the IC50 in data set [1] and in data set [2] were 12.3 µM and 104 µM, respectively. Moreover, the result in the data set with Microglia [3] and in the data set on Astrocyte [5] was Active. The Activity entry in data set [4] and in data set [7] was “Non-toxic” each time. Also, the inhibition in data set [6] worked out at 3%; in data set [8], 48.8%. Besides, the Ratio IC50 in the data set filed under Homo sapiens is 0.12.
With `COc1cc(CNC(=O)c2ccc(-c3cccc(C(F)(F)F)c3)o2)cc(OC)c1OC`, the inhibition in data set [8] was determined as 23.5%.
For `Cc1ccc([N+](=O)[O-])cc1S(=O)(=O)N(C)C`, the IC50 in data set [1] came to 0.09 µM. The outcome with Microglia [11] and with Astrocyte [12] was Active. Also, the inhibition entry in [13] was “Active”.

For orientation: IC50 means the point on the concentration scale where inhibition reaches its midpoint. As a reminder, the inhibition is the drop in the measured response relative to a control, in per cent. One may read the Ki as the dissociation constant of the complex between target and ligand, obtained from inhibition or displacement.
